Assay results reported in ChEMBL document CHEMBL1147044, “Design of helical, oligomeric HIV-1 fusion inhibitor peptides with potent activity against enfuvirtide-resistant virus” (Proc Natl Acad Sci U S A, 2007).
≈ marks a conversion by molar mass, not a printed value.

What was measured:
[1] = Clearance in cynomolgus monkey at 1 to 2 mg/kg, iv; format: ADME, organism-based, Macaca fascicularis; design: dose 1-2 mg/kg, route intravenous; conditions: in vivo
How it was run: (§1)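 Male cynomolgus monkeys received a single i.v. dose of about 1–2 mg/kg in isotonic phosphate-mannitol vehicle, given as cassettes (typically n ≤ 8). Plasma was protein-precipitated with 0.5% formic acid in acetonitrile and peptide measured by reversed-phase HPLC. Parameters were fitted with mono- or biexponential models.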

[2] = Half life in cynomolgus monkey at 1 to 2 mg/kg, iv; format: ADME, organism-based, Macaca fascicularis; design: dose 1-2 mg/kg, route intravenous; conditions: in vivo; how it was run: as §1
[3] = test system: Human immunodeficiency virus 1; experiment: Antiviral activity against HIV1 3B infected in human PBMCs by reverse transcriptase assay; format: functional, organism-based; conditions: Human immunodeficiency virus 1, 3B
How it was run: (§2)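 CD8-depleted activated PBMC targets infected at high MOI by spinoculation; infected cells incubated with uninfected targets at 2 × 10⁵ cells per well with serially diluted peptide for 9 days. Fresh compound added and samples taken every 2–3 days. Replication read by reverse transcriptase assay; IC50 from reduction in RT signal relative to infected untreated wells.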

[4] = test system: Human immunodeficiency virus 1; experiment: Antiviral activity against HIV1 098 isolate infected in human PBMCs by reverse transcriptase assay; format: functional, organism-based; how it was run: as §2
[5] = test system: Human immunodeficiency virus 1; experiment: Antiviral activity against HIV1 098-T20 isolate infected in human PBMCs by reverse transcriptase assay; format: functional, organism-based; how it was run: as §2
[6] = test system: Human immunodeficiency virus 1; experiment: Antiviral activity against HIV1 098-T1249 isolate infected in human PBMCs by reverse transcriptase assay; format: functional, organism-based; how it was run: as §2
[7] = test system: Human immunodeficiency virus 1; experiment: Antiviral activity against HIV1 098-T651 isolate infected in human PBMCs by reverse transcriptase assay; format: functional, organism-based; how it was run: as §2
[8] = test system: Human immunodeficiency virus 1; experiment: Binding affinity to HIV1 gp41 heptad repeat 1 region assessed as thermal stability of HR1/HR2 peptide bundle complex at 1 uM in presence of 8M urea

- clearance [1]: 0.717 mL/min/kg
- half-life [2]: 978 min
- IC50 [3]: 7 ng/mL (≈ 1.59 nM)
- IC50 [4]: 0.018 µg/mL (≈ 4.08 nM)
- IC50 [5]: 0.025 µg/mL (≈ 5.66 nM)
- IC50 [6]: 0.015 µg/mL (≈ 3.4 nM)
- IC50 [7]: 0.021 µg/mL (≈ 4.76 nM)
- Tm [8]: 86 °C
SMILES: CC[C@H](C)[C@H](NC(=O)[C@H](C)NC(=O)[C@H](CCCNC(=N)N)NC(=O)[C@H](CC(=O)O)NC(=O)[C@H](Cc1c[nH]c2ccccc12)NC(=O)[C@H](C)NC(=O)[C@H](CCC(=O)O)NC(=O)[C@H](Cc1c[nH]c2ccccc12)NC(=O)[C@@H](NC(=O)[C@@H](N)[C@@H](C)O)[C@@H](C)O)C(=O)N[C@@H](C)C(=O)N[C@@H](CCC(=O)O)C(=O)N[C@@H](Cc1ccc(O)cc1)C(=O)N[C@@H](C)C(=O)N[C@@H](C)C(=O)N[C@@H](CCCNC(=N)N)C(=O)N[C@H](C(=O)N[C@@H](CCC(=O)O)C(=O)N[C@@H](C)C(=O)N[C@@H](CC(C)C)C(=O)N[C@H](C(=O)N[C@@H](CCCNC(=N)N)C(=O)N[C@@H](C)C(=O)N[C@@H](C)C(=O)N[C@@H](CCC(N)=O)C(=O)N[C@@H](CCC(=O)O)C(=O)N[C@@H](CCC(N)=O)C(=O)N[C@@H](CCC(N)=O)C(=O)N[C@@H](CCC(=O)O)C(=O)N[C@@H](CCCCN)C(=O)N[C@@H](CC(N)=O)C(=O)N[C@@H](CCC(=O)O)C(=O)N[C@@H](C)C(=O)N[C@@H](C)C(=O)N[C@@H](CC(C)C)C(=O)N[C@@H](CCCNC(=N)N)C(=O)N[C@@H](CCC(=O)O)C(=O)N[C@@H](CC(C)C)C(=O)O)[C@@H](C)CC)[C@@H](C)CC
